The values below come from ChEMBL document CHEMBL1129350, “Hypoxia-selective antitumor agents. 13. Effects of acridine substitution on the hypoxia-selective cytotoxicity and metabolic reduction of the bis-bioreductive agent nitracrine N-oxide” (J Med Chem, 1996).

Each structure is given as a SMILES string. Some results are limits rather than exact numbers.

One assay relates to Mus musculus. Description: Maximum tolerated ip dose for male C3H/HeN mice. In kind it is functional. Put shortly: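 Compounds formulated in water, injected ip at 0.01 mL/g into male C3H/HeN mice (20–25 g); groups of six mice, dose increments of 1.33-fold, observed 28 days. MTD taken as highest dose causing no deaths or unacceptable morbidity.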
Assay [1] deals with CHO-AA8. Description: Concentration needed to reduce cell survival to 10% of control values, using 1 hour exposure of plateau phase AA8 cells at 10e6 cells/ml. The format is functional, Cricetulus griseus. Put shortly: (§1)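 Plateau-phase AA8 cells at 10⁶/mL in magnetically stirred 10 mL suspensions in αMEM with 5% fetal calf serum, continuously gassed with 5% CO₂ in air or N₂. Cells and drug solutions were pre-equilibrated under the gas phase for 60 min before mixing, then exposed for 1 h. Clonogenic survival was read as plating efficiency. C10 is the concentration lowering plating efficiency to 10% of concurrent untreated controls. The air/N₂ ratio is C10(air)/C10(N₂).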

Assay [2] can be described thus: Spheroid resistance factor which is defined as the ratio C10 (intact)/ C10 (dissociated) EMT6 cells. In kind it is functional. Put shortly: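 EMT6/Ak spheroids were grown in αMEM with 10% FBS in spinner flasks to about 1000–1400 μm diameter. For dissociated cells, spheroids were treated with pronase 0.5 mg/mL and DNAase I 1 mg/mL for 30 min at 37 °C, washed, then exposed to drug for 1 h. Intact spheroids were exposed at 1 spheroid/mL in stirred vials for 1 h before dissociation and plating. Both exposures used about 2 × 10⁵ cells/mL, 5% CO₂/20% O₂, 37 °C. C10 was interpolated from at least four concentrations per survival curve. SRF is C10(intact)/C10(dissociated). Results are mean ± SEM of independent experiments.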

The nature of assay [3]: Inhibitory activity against aerobic growth of UV4cells, Hypersensitivity factor is the ratio of IC50(AA8) to IC50(UV4). In kind it is functional. The gist of the method:
(§2)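 Growth inhibition: 200 log-phase AA8 or 300 UV4 cells were seeded per well. One day later they were exposed to drug for 18 h under aerobic conditions (5% CO₂) in αMEM with 5% fetal calf serum. Cell mass was measured as protein by methylene blue staining 72–78 h after drug removal. IC50 is the concentration reducing cell mass to 50% of the mean of eight controls on the same plate. HF is IC50(AA8)/IC50(UV4).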

Assay [4] is described as follows: Air/N2 ratio = C10(air)/C10(nitrogen). Put shortly:
as §1

The subject of assay [5] is CHO-AA8. Description: Inhibitory activity against aerobic growth of AA8 cells. The format is functional, cell-based. Conditions: Cricetulus griseus. Put shortly:
as §2

The test system of a further assay is EMT6 (Mus musculus). Description: Concentration resulting in 10% survival in dissociated EMT6 spheroid cell suspension.

In turn, `COc1ccc([N+](=O)[O-])c2c(NCCCN(C)C)c3ccccc3nc12` yielded an MTD in the assay on Mus musculus of 15 µM/kg. In addition, the C10 is 16 µM with CHO-AA8 [1] and 1.7 µM with EMT6 (Mus musculus). The results for the Ratio in assay [2], in assay [3] and in assay [4] were 7.7, 14 and 11, respectively. Further, in the assay on CHO-AA8 [5], 0.47 µM corresponded to half-maximal inhibition (IC50).
In the case of `Cc1ccc([N+](=O)[O-])c2c(NCCC[N+](C)(C)[O-])c3ccccc3nc12`, in the assay with Mus musculus, the MTD was 15 µM/kg. In the assay with CHO-AA8 [1], this compound displayed a C10 of 47 µM. Besides, the results for the Ratio in assay [3] and in assay [4] were 29 and 150, respectively. In addition, the IC50 in the assay on CHO-AA8 [5] stood at 5.4 µM.
On to `COc1cccc2c(NCCCN(C)C)c3c([N+](=O)[O-])ccc(OC)c3nc12`, for which the MTD in the assay with Mus musculus was determined as 100 µM/kg. The same compound yielded a C10 with CHO-AA8 [1] of 47 µM. For the same compound, the results for the Ratio in assay [3] and in assay [4] were 11 and 14, respectively. In the assay with CHO-AA8 [5], half-maximal inhibition (IC50) required 0.51 µM.
In the assay on Mus musculus, `COc1cc(OC)c2nc3ccccc3c(NCCC[N+](C)(C)[O-])c2c1[N+](=O)[O-]` registered an MTD of 800 µM/kg. This compound also yielded a C10 in the assay on CHO-AA8 [1] of 20000 µM. In addition, the Ratio in assay [3] amounted to 0.9; in assay [4], 1.2. The compound further displayed an IC50 with CHO-AA8 [5] of 1960 µM.
`COc1ccc([N+](=O)[O-])c2c(NCCC[N+](C)(C)[O-])c3ccccc3nc12` had an MTD in the assay with Mus musculus of 100 µM/kg. The C10 was found to be 15700 µM in the assay on CHO-AA8 [1] and 300 µM in the assay with EMT6 (Mus musculus). Besides, the Ratio in assay [2] was determined as 1.9; in assay [3] it was 43; in assay [4] it was 1250. The compound also showed an IC50 in the assay with CHO-AA8 [5] of 130 µM.
In the assay with Mus musculus, `COc1cccc2c(NCCC[N+](C)(C)[O-])c3c([N+](=O)[O-])ccc(OC)c3nc12` returned an MTD of 450 µM/kg. In addition, in the assay with CHO-AA8 [1], the C10 is 59000 µM. Also, the Ratio worked out at 14 in assay [3] and 2770 in assay [4]. Further, it took 150 µM to reach half-maximal inhibition in the assay with CHO-AA8 [5] (IC50).
The corresponding values for `Cc1cccc2c(NCCC[N+](C)(C)[O-])c3c([N+](=O)[O-])ccc(C)c3nc12` are 15 µM/kg, 60 µM, 32, 54 and 6.8 µM.
As to `Cc1cccc2c(NCCCN(C)C)c3c([N+](=O)[O-])ccc(C)c3nc12`, in the assay with Mus musculus, the MTD was found to be 20 µM/kg. This compound also gave a C10 in the assay on CHO-AA8 [1] of 9.6 µM. In addition, the results for the Ratio in assay [3] and in assay [4] were 22 and 11, respectively. This compound also gave an IC50 with CHO-AA8 [5] of 0.19 µM.
As to `CN(C)CCCNc1c2ccccc2nc2cccc([N+](=O)[O-])c12` [NITRACRINE], in the assay with Mus musculus, the MTD was found to be 0.3 µM/kg. For the same compound, the figures for the C10 with CHO-AA8 [1] and with EMT6 (Mus musculus) were 0.4 µM and 0.11 µM, respectively. The Ratio in assay [2] came out at 10.7; in assay [3] it was 15; in assay [4], 5.1.
Compound `Cc1ccc([N+](=O)[O-])c2c(NCCCN(C)C)c3ccccc3nc12` showed an MTD in the assay on Mus musculus of 0.2 µM/kg. In the assay on CHO-AA8 [1], this compound registered a C10 of 1.5 µM. Further, the results for the Ratio in assay [3] and in assay [4] were 13 and 6.9, respectively. In the assay on CHO-AA8 [5], this compound came in with an IC50 of 0.053 µM.
On to `COc1ccc2nc3ccccc3c(NCCCN(C)C)c2c1[N+](=O)[O-]`, for which the C10 in the assay on CHO-AA8 [1] is more than 60 µM. In addition, the Ratio in assay [3] came to 4.6. The compound also registered an IC50 with CHO-AA8 [5] of 2.9 µM.
The compound `COc1ccc2nc3ccccc3c(NCCC[N+](C)(C)[O-])c2c1[N+](=O)[O-]` registered an MTD in the assay on Mus musculus of 300 µM/kg. This compound also returned a C10 with CHO-AA8 [1] of more than 300 µM. In the assay with CHO-AA8 [5], this compound had an IC50 of 84 µM.
`C[N+](C)([O-])CCCNc1c2ccccc2nc2cccc([N+](=O)[O-])c12` came in with an MTD with Mus musculus of 15 µM/kg. Besides, the results for the C10 with CHO-AA8 [1] and with EMT6 (Mus musculus) were 61 µM and 1.9 µM, respectively. The figures for the Ratio in assay [2], in assay [3] and in assay [4] were 7, 15 and 820, respectively. Moreover, in the assay with CHO-AA8 [5], 2.7 µM corresponded to half-maximal inhibition (IC50).
In the assay on Mus musculus, `COc1cc(OC)c2nc3ccccc3c(NCCCN(C)C)c2c1[N+](=O)[O-]` showed an MTD of 300 µM/kg. This compound also displayed a C10 with CHO-AA8 [1] of 500 µM. The figures for the Ratio in assay [3] and in assay [4] were 1.3 and 2.3, respectively. Further, the midpoint of inhibition in the assay on CHO-AA8 [5], the IC50, lay at 47 µM.
